Test [1] deals with T1, Hexokinase-1 (Rattus norvegicus) (UniProt P05708).
T1 sequence (whole entry): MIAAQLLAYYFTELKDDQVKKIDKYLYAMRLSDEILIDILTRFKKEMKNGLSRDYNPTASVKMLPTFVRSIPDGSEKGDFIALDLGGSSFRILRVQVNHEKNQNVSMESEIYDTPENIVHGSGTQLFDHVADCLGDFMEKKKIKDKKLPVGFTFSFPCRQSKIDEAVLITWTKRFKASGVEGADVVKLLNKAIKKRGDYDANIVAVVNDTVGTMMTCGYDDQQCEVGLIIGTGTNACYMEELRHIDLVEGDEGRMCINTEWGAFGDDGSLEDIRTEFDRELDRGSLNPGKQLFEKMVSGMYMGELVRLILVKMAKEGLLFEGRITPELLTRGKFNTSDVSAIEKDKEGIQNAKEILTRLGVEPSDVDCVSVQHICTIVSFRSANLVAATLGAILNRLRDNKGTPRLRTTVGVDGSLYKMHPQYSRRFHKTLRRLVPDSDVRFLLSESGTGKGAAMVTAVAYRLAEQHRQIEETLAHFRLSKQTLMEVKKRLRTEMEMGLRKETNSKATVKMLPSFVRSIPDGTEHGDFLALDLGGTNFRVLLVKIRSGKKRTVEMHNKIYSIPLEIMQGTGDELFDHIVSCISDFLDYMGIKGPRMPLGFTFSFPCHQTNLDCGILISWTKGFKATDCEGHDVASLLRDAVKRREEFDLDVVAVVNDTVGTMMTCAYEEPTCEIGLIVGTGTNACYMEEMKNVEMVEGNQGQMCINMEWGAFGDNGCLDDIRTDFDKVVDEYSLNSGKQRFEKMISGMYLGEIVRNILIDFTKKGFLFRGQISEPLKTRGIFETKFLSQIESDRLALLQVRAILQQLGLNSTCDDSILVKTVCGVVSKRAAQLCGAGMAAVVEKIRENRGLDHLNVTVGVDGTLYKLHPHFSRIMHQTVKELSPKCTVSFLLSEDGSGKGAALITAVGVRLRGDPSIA
As to the kind of experiment: Time dependent inhibition of Hexokinase type I activity after 6 h, at 22 degrees celsius, at 5 mM compound.

Test [2] concerns Saccharomyces cerevisiae. As to the kind of experiment: Time dependent inhibition of hexokinase activity after 6 hr, at 22 degrees celsius, with 5 mM ATP derivative in yeast.
In test [3] the target is Thymidine kinase (Escherichia coli) (UniProt P23331). Kind of test: Compound was tested for the loss of thymidine kinase activity from Escherichia coli after 6 hr at 0 degrees C at 10 mM.
The target in test [4] is T2, Hexokinase-3 (Rattus norvegicus) (UniProt P27926).
T2 sequence (whole entry): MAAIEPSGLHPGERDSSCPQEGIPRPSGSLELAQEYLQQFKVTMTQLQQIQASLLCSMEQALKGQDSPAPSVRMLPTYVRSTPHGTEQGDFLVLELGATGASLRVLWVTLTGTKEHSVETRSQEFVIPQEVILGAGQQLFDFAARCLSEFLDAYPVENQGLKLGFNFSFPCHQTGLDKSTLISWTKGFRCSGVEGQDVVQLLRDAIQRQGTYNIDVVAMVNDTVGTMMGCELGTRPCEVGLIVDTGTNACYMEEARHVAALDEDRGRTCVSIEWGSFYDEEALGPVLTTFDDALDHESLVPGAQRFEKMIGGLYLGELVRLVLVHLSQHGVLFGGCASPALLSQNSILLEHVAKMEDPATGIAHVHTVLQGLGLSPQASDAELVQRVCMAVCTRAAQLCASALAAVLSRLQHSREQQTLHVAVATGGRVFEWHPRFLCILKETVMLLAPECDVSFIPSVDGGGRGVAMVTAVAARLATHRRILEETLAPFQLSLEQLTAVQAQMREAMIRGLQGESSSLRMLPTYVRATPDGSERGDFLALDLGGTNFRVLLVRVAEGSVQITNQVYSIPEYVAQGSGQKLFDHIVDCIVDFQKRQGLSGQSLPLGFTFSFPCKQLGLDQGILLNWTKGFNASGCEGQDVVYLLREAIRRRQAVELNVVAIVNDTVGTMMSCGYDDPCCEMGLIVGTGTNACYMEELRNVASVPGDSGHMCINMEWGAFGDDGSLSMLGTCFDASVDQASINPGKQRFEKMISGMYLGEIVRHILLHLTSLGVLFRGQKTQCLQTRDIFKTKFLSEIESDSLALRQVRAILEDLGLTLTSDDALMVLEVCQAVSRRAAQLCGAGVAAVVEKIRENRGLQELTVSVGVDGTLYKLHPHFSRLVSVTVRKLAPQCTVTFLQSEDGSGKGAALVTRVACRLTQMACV
Kind of test: Time dependent inhibition of Hexokinase type III activity after 6 h, at 22 degrees celsius, at 5 mM.

Test [5] has as its target T3, Hexokinase-2 (Rattus norvegicus) (UniProt P27881).
T3 sequence (whole entry): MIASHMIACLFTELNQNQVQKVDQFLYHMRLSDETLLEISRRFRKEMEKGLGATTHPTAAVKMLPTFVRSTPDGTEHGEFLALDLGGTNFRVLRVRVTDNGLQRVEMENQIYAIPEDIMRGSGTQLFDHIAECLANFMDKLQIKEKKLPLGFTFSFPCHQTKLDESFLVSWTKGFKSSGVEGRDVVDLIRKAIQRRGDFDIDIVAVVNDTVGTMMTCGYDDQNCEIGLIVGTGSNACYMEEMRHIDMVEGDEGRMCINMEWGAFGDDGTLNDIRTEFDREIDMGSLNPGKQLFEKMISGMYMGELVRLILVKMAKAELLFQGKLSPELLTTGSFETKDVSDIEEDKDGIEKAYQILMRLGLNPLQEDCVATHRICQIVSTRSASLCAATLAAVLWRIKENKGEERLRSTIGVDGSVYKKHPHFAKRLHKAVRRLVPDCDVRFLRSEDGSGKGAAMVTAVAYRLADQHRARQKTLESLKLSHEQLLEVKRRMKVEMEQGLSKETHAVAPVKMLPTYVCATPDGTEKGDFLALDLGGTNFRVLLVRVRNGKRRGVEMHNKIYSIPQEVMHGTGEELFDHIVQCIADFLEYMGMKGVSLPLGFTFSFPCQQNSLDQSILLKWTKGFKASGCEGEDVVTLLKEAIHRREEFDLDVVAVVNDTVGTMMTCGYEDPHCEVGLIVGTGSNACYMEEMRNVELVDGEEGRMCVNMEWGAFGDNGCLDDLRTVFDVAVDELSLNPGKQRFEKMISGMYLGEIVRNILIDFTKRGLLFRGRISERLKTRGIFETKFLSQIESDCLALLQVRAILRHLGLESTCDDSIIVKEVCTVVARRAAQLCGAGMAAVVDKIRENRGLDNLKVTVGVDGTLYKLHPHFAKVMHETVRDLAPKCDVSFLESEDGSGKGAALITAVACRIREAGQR
Kind of test: Time dependent inhibition of hexokinase 2 activity after 6 h, at 5 mM compound.

Test [6] has as its target Thymidine kinase (Escherichia coli) (UniProt P23331). Kind of test: Compound was tested for the initial inhibition of thymidine kinase by 1.4 mM compound in the presence of 5.7 mM ATP.
The nature of test [7]: Tested for the velocity of 2.8 mM compound relative to that of 2.8 mM MgATP in the assay. The method, boiled down: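 E. coli TK substrate test. 0.5 h after adding inhibitor, the mixture was diluted to 2.8 mM derivative in thymidine assay medium without ATP and with 1.42 mM MnCl2. Incubated 15 min at 37 °C, in the linear range. [14C]TMP formed was compared with that from 2.8 mM ATP under the same conditions.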

The target in test [8] is T1, Hexokinase-1 (Rattus norvegicus). As to the kind of experiment: Substrate activity for rat hexokinase I as 1:1 Mg complex at 5.0 mM. A digest of the protocol:
(§1)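 Hexokinase activity read at 22 °C as A340 change, coupled to glucose-6-phosphate dehydrogenase, in 0.05 M Tris-HCl pH 7.6 with 6.6 mM MgCl2, 10 mM α-D-glucose and 0.93 mM NADP. Donor was 5.0 mM MgATP derivative (1:1 Mg complex) in place of ATP. Yeast HK was isoelectric-focused. Rat HK I and III came from electrofocused liver extract, HK II from dialysed muscle extract.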

Test [9] has as its target T2, Hexokinase-3 (Rattus norvegicus). As to the kind of experiment: Substrate activity for rat hexokinase III as 1:1 Mg complex at 5.0 mM. A digest of the protocol:
as §1

For test [10], the target named is Thymidine kinase (Escherichia coli) (UniProt P23331). As to the kind of experiment: Compound was tested for the lose of thymidine kinase activity after 6 hr, at 0 degrees celsius, with 10 mM ATP derivative. values were expressed in percent.
For test [11] the target is unchanged. Kind of test: Compound was tested for the initial inhibition of thymidine kinase by 1.4 mM compound in the presence of 5.7 mM ATP in Escherichia coli.
For test [12], the system named is Saccharomyces cerevisiae. Kind of test: Substrate activity against yeast hexokinase as 1:1 Mg complexes at 5.0 mM. The method, boiled down:
as §1

For test [13], the target named is T3, Hexokinase-2 (Rattus norvegicus). Kind of test: Substrate activity against Rat hexokinase II as 1:1 Mg complex at 5.0 mM. A digest of the protocol: as §1

Thymidine kinase (Escherichia coli), sequence (P23331 whole entry, looked up): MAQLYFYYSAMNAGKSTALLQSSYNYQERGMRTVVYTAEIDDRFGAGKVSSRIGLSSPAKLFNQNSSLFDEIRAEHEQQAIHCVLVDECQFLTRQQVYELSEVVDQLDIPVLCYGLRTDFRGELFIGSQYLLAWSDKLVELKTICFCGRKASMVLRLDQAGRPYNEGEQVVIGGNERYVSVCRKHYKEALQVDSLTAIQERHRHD

Take `CN(CCCN(C)C(=O)CCCCNc1ncnc2c1ncn2[C@@H]1O[C@H](COP(=O)(O)OP(=O)(O)OP(=O)(O)O)[C@@H](O)[C@H]1O)C(=O)CCCCNC(=O)CI`: the inhibition (in general, the share of the control response that was lost under treatment) in [1] turned out to be 0%; in the test on Saccharomyces cerevisiae [2], 0%; in [3], 51%; in [4] it was 0%; in test [5], 0%; in test [6], 5%. This compound yielded a Velocity in [7] of more than 34%.
For the compound `O=C(CI)NCCCCC(=O)NCCCCCCNc1ncnc2c1ncn2[C@@H]1O[C@H](COP(=O)(O)OP(=O)(O)OP(=O)(O)O)[C@@H](O)[C@H]1O`, the inhibition in test [1] came to 0%; in the test with Saccharomyces cerevisiae [2], 0%; in [3], 0%; in [4], 0%; in test [5] it was 0%; in test [6], 12%. Besides, in test [7], the Velocity came to 39%.
As to `O=C(CI)NCCCC(=O)NCCCCCCNc1ncnc2c1ncn2[C@@H]1O[C@H](COP(=O)(O)OP(=O)(O)OP(=O)(O)O)[C@@H](O)[C@H]1O`, the Relative velocity in test [8] was 1.3; in test [9], 2.02; in the test on Saccharomyces cerevisiae [12] it was 1; in test [13] it was 0.91. The inhibition (in test [1]; in test [10]; in the test on Saccharomyces cerevisiae [2]; in test [11]; in test [4]; in test [5]) was 0% throughout. Also, in test [7], the Velocity was found to be 36%.
For `CN(CCCCN(C)C(=O)CCCNc1ncnc2c1ncn2[C@@H]1O[C@H](COP(=O)(O)OP(=O)(O)OP(=O)(O)O)[C@@H](O)[C@H]1O)C(=O)CCCNC(=O)CI`, the inhibition in [1] turned out to be 0%; in the test with Saccharomyces cerevisiae [2] it was 0%; in test [3], 0%; in test [4], 0%; in [5] it was 0%; in test [6], 12%. Moreover, in [7], the Velocity came out at 14%.
`CN(CCCN(C)C(=O)CCCNc1ncnc2c1ncn2[C@@H]1O[C@H](COP(=O)(O)OP(=O)(O)OP(=O)(O)O)[C@@H](O)[C@H]1O)C(=O)CCCNC(=O)CI`: the Relative velocity in [8] is 0.63; in test [9], 1.02; in the test with Saccharomyces cerevisiae [12], 0.94; in test [13], 0.43. Further, the inhibition in [1] was 0%; in test [10], 44%; with Saccharomyces cerevisiae [2], 0%; in test [11], 8%; in test [4], 0%; in [5], 0%. The same compound came in with a Velocity in [7] of more than 14%.
Regarding `CN(CCCCN(C)C(=O)CCCCNc1ncnc2c1ncn2[C@@H]1O[C@H](COP(=O)(O)OP(=O)(O)OP(=O)(O)O)[C@@H](O)[C@H]1O)C(=O)CCCCNC(=O)CI`, the inhibition worked out at 0% in [1]; 0% with Saccharomyces cerevisiae [2]; 0% in [3]; 0% in [4]; 0% in test [5]; 9% in test [6]. In test [7], the Velocity is 34%.
In the case of `CN(CCCCN(C)c1ncnc2c1ncn2[C@@H]1O[C@H](COP(=O)(O)OP(=O)(O)OP(=O)(O)O)[C@@H](O)[C@H]1O)C(=O)CCCNC(=O)CI`, the Relative velocity in [8] was 0.88; in test [9], 0.93; with Saccharomyces cerevisiae [12] it was 1.2; in test [13], 0.35. Also, the inhibition in [1] worked out at 0%; in [10], 60%; in the test with Saccharomyces cerevisiae [2], 0%; in test [11], 0%; in test [4], 0%; in test [5] it was 0%. Moreover, the Velocity in test [7] was more than 33%.
As for `O=C(CI)NCCCCCCC(=O)NCCCNc1ncnc2c1ncn2[C@@H]1O[C@H](COP(=O)(O)OP(=O)(O)OP(=O)(O)O)[C@@H](O)[C@H]1O`, the inhibition in test [1] was determined as 0%; in the test with Saccharomyces cerevisiae [2], 0%; in test [3], 58%; in test [5] it was 0%; in test [6], 28%. For the same compound, the Velocity in test [7] was more than 25%.

The record behind these values is ChEMBL document CHEMBL1122206, “Use of adenine nucleotide derivatives to assess the potential of exo-active-site-directed reagents as species- or isozyme-specific enzyme inactivators. 5. Interactions of adenosine 5'-triphosphate derivatives with rat pyruvate kinases, Escherichia coli thymidine kinase, and yeast and rat …” (1982).
